# According to ChEMBL document CHEMBL5724801, “EUbOPEN Chemogenomics Library - Multiplex” (2024):
# Values joined by “and” are separate entries in the source; they are usually repeats but may differ in a detail not shown here. Equal values may be shown once.
# What was measured:
# U2OS = test: Multiplex assay against U2OS; type: toxicity, cell-based; details: human
# Procedure, shortened: (§1)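 Hoechst33342, BioTracker Green Microtubule Cytoskeleton Dye, MitoTracker Red and Annexin V Alexa Fluor 680 were added to live cells at seeding, and imaging on a CQ1 microscope at 37°C and 5% CO2 followed compound addition. Gating by CellPathfinder machine learning separated cells into Hoechst high-intensity objects or normal cells, then normal cells into healthy, pyknosed or fragmented nuclei, then pyknosed cells into mitotic or apoptotic. Per cents of healthy-nucleus cells are reported for the tubulin, mitochondrial-mass and membrane-permeability phenotypes.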
# Fibroblast = test: Multiplex assay against human fibroblast; type: toxicity, cell-based; procedure, shortened: as §1
# [1] = 24 h, 1 µM, compound concentration 1 uM
# [2] = 24 h, 10 µM, compound concentration 10 uM
# [3] = 48 h, 1 µM, compound concentration 1 uM
# [4] = 48 h, 10 µM, compound concentration 10 uM
# [5] = 12 h, 1 µM, compound concentration 1 uM
# [6] = 12 h, 10 µM, compound concentration 10 uM
structure (smiles),measurement,setting,value
CCCCC1=NC2(CCCC2)C(=O)N1Cc1ccc(-c2ccccc2-c2nnn[nH]2)cc1 [IRBESARTAN],Total Cell Count,U2OS; [1],241 and 142
same,Population Apoptotic (%),U2OS; [2],96% and 91%
same,Population Fragmented Nuclei (%),U2OS; [2],18%
same,Population Healthy Nuclei (%),U2OS; [2],73% and 72%
same,Population Hoechst High Intensity Objects (%),U2OS; [2],2% and 0%
same,Population Membrane Permeable-Phenotype (%),U2OS; [2],6% and 7%
same,Population Mitochondria Different-Phenotype (%),U2OS; [2],3%
same,Population Mitotic Cells (%),U2OS; [2],4% and 8%
same,Population Normal (%),U2OS; [2],97% and 99%
same,Population Pyknosed Nuclei (%),U2OS; [2],8%
same,Population Tubulin-Different-Phenotype (%),U2OS; [2],4% and 3%
same,Total Cell Count,U2OS; [2],301 and 135
same,Population Apoptotic (%),U2OS; [3],97% and 94%
same,Population Fragmented Nuclei (%),U2OS; [3],18% and 14%
same,Population Healthy Nuclei (%),U2OS; [3],71% and 76%
same,Population Hoechst High Intensity Objects (%),U2OS; [3],2% and 4%
same,Population Membrane Permeable-Phenotype (%),U2OS; [3],5% and 6%
same,Population Mitochondria Different-Phenotype (%),U2OS; [3],2% and 1%
same,Population Mitotic Cells (%),U2OS; [3],2% and 5%
same,Population Normal (%),U2OS; [3],97% and 95%
same,Population Pyknosed Nuclei (%),U2OS; [3],10% and 9%
same,Population Tubulin-Different-Phenotype (%),U2OS; [3],2%
same,Total Cell Count,U2OS; [3],357 and 198
same,Population Apoptotic (%),U2OS; [4],89% and 94%
same,Population Fragmented Nuclei (%),U2OS; [4],14% and 16%
same,Population Healthy Nuclei (%),U2OS; [4],75% and 72%
same,Population Hoechst High Intensity Objects (%),U2OS; [4],3% and 4%
same,Population Membrane Permeable-Phenotype (%),U2OS; [4],7% and 9%
same,Population Mitochondria Different-Phenotype (%),U2OS; [4],3% and 7%
same,Population Mitotic Cells (%),U2OS; [4],10% and 5%
same,Population Normal (%),U2OS; [4],96% and 95%
same,Population Pyknosed Nuclei (%),U2OS; [4],9% and 10%
same,Population Tubulin-Different-Phenotype (%),U2OS; [4],3% and 7%
same,Total Cell Count,U2OS; [4],419 and 175
same,Population Apoptotic (%),Fibroblast; [5],40% and 38%
same,Population Fragmented Nuclei (%),Fibroblast; [5],14% and 24%
same,Population Healthy Nuclei (%),Fibroblast; [5],67% and 55%
same,Population Hoechst High Intensity Objects (%),Fibroblast; [5],1% and 3%
same,Population Membrane Permeable-Phenotype (%),Fibroblast; [5],0% and 7%
same,Population Mitochondria Different-Phenotype (%),Fibroblast; [5],5% and 2%
same,Population Mitotic Cells (%),Fibroblast; [5],59% and 61%
same,Population Normal (%),Fibroblast; [5],98% and 96%
same,Population Pyknosed Nuclei (%),Fibroblast; [5],17% and 20%
same,Population Tubulin-Different-Phenotype (%),Fibroblast; [5],28% and 43%
same,Total Cell Count,Fibroblast; [5],159 and 187
same,Population Apoptotic (%),Fibroblast; [6],60% and 45%
same,Population Fragmented Nuclei (%),Fibroblast; [6],11% and 32%
same,Population Healthy Nuclei (%),Fibroblast; [6],74% and 48%
same,Population Hoechst High Intensity Objects (%),Fibroblast; [6],3% and 7%
same,Population Membrane Permeable-Phenotype (%),Fibroblast; [6],3% and 12%
same,Population Mitochondria Different-Phenotype (%),Fibroblast; [6],4% and 3%
same,Population Mitotic Cells (%),Fibroblast; [6],40% and 54%
same,Population Normal (%),Fibroblast; [6],96% and 92%
same,Population Pyknosed Nuclei (%),Fibroblast; [6],13% and 18%
same,Population Tubulin-Different-Phenotype (%),Fibroblast; [6],37% and 53%
same,Total Cell Count,Fibroblast; [6],151 and 129
same,Population Apoptotic (%),Fibroblast; [1],47% and 31%
same,Population Fragmented Nuclei (%),Fibroblast; [1],19% and 25%
same,Population Healthy Nuclei (%),Fibroblast; [1],69% and 57%
same,Population Hoechst High Intensity Objects (%),Fibroblast; [1],2% and 3%
same,Population Membrane Permeable-Phenotype (%),Fibroblast; [1],1%
same,Population Mitochondria Different-Phenotype (%),Fibroblast; [1],3% and 0%
same,Population Mitotic Cells (%),Fibroblast; [1],52% and 68%
same,Population Normal (%),Fibroblast; [1],97% and 96%
same,Population Pyknosed Nuclei (%),Fibroblast; [1],10% and 16%
same,Population Tubulin-Different-Phenotype (%),Fibroblast; [1],22% and 40%
same,Total Cell Count,Fibroblast; [1],170 and 183
same,Population Apoptotic (%),Fibroblast; [2],56% and 45%
same,Population Healthy Nuclei (%),Fibroblast; [2],74% and 47%
same,Population Hoechst High Intensity Objects (%),Fibroblast; [2],1% and 2%
same,Population Membrane Permeable-Phenotype (%),Fibroblast; [2],3% and 8%
same,Population Mitochondria Different-Phenotype (%),Fibroblast; [2],7% and 5%
same,Population Mitotic Cells (%),Fibroblast; [2],44% and 55%
same,Population Normal (%),Fibroblast; [2],98% and 97%
same,Population Pyknosed Nuclei (%),Fibroblast; [2],16%
same,Population Tubulin-Different-Phenotype (%),Fibroblast; [2],37% and 60%
same,Total Cell Count,Fibroblast; [2],155 and 125
same,Population Apoptotic (%),Fibroblast; [3],60% and 55%
same,Population Fragmented Nuclei (%),Fibroblast; [3],21% and 31%
same,Population Healthy Nuclei (%),Fibroblast; [3],69% and 58%
same,Population Hoechst High Intensity Objects (%),Fibroblast; [3],3% and 2%
same,Population Membrane Permeable-Phenotype (%),Fibroblast; [3],0% and 2%
same,Population Mitochondria Different-Phenotype (%),Fibroblast; [3],4% and 1%
same,Population Mitotic Cells (%),Fibroblast; [3],40% and 44%
same,Population Normal (%),Fibroblast; [3],96% and 97%
same,Population Pyknosed Nuclei (%),Fibroblast; [3],8% and 10%
same,Population Tubulin-Different-Phenotype (%),Fibroblast; [3],31% and 39%
same,Total Cell Count,Fibroblast; [3],173 and 178
same,Population Apoptotic (%),Fibroblast; [4],61% and 37%
same,Population Fragmented Nuclei (%),Fibroblast; [4],14% and 37%
same,Population Healthy Nuclei (%),Fibroblast; [4],66% and 48%
same,Population Hoechst High Intensity Objects (%),Fibroblast; [4],2% and 0%
same,Population Membrane Permeable-Phenotype (%),Fibroblast; [4],1% and 3%
same,Population Mitochondria Different-Phenotype (%),Fibroblast; [4],5% and 1%
same,Population Mitotic Cells (%),Fibroblast; [4],38% and 62%
same,Population Normal (%),Fibroblast; [4],97% and 99%
same,Population Pyknosed Nuclei (%),Fibroblast; [4],18% and 13%
same,Population Tubulin-Different-Phenotype (%),Fibroblast; [4],38% and 58%
same,Total Cell Count,Fibroblast; [4],141 and 117
